HIF act – HIF pathway transcriptional activation; U2OS HRE-luciferase reporter, luminescence; normalized: DMSO 0%, desferrioxamine 100%; activation, % at 7.5 µM (by protocol); actives 0.32% (n = 300,000);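 active = mean activation of at least 10% of the iron chelator positive control signal, with at least half of replicates also reaching 10%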
PP5 inh – PP5 (human) phosphatase inhibition. actives 0.18% (n = 320,000). purified PP5c, OMFP substrate fluorescence. AID 1987. inhibition, % at 6.7 µM. P53041;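 active = inhibition above the campaign's mean inhibition across all tested compounds plus 3 SD, cut at about 9.5% in these data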;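 note: 0% = DMSO only and 100% = 100 µM cantharidin control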
DNA FID counter-1 – counter-screen for HCV NS3 helicase inhibitors: DNA intercalator displacement. AID 1845. actives 0.17% (n = 290,000). DNA fluorescent intercalator displacement, fluorescence. inhibition, % at 7.9 µM;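 note: 0% = vehicle and 100% = reference compound; higher means more ethidium bromide displaced from hairpin DNA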
PP1 counter – PP1-alpha (human) inhibition in PP5 counter-screen; inhibition, % at 6.7 µM; actives 0.9% (n = 320,000); P62136; AID 2235; purified PP1alpha, OMFP fluorescence;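 active = inhibition above the mean inhibition of all tested compounds plus 3 SD, computed separately for each screening campaign, cut at about 15% in these data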
Target sequence (P62136 whole entry, looked up): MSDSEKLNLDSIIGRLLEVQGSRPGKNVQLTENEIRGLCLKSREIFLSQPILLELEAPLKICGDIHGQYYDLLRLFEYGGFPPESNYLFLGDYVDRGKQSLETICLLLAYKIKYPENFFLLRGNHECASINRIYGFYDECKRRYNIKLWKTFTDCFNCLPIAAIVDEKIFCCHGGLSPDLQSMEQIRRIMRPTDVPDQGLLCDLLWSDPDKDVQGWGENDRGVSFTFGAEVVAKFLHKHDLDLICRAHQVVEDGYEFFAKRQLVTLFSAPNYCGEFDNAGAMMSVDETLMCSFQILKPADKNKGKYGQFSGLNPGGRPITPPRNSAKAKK
HCV NS3 hel inh – blocks Hepatitis C virus NS3 helicase unwinding | NS3 helicase DNA unwinding, Cy5 molecular beacon fluorescence | inhibition, % at 10.9 µM | actives 0.56% (n = 290,000);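 active = inhibition above the mean of all tested compounds plus 3 SD, set per campaign, cut at about 35% in these data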;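 note: 0% = DMSO wells and 100% = thioflavine S control wells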
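System: NS3 helicase fragment of HCV / Schedule: 1 h at 25 °C / Control set: DMSO alone as 0% and 110 µM thioflavine S as 100% / Reagent: Cy5/quencher beacon DNA duplex and ATP to start / Technique: Cy5 fluorescence / Replication: singlicate / Evaluation: % inhibition of end-to-start signal ratio versus controls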
NS3 helicase cf – HCV NS3 helicase inhibition, confirmation assay | actives 31% (n = 1,600) | AID 1943 | inhibition, % at 10.9 µM | shares compounds with HCV NS3 hel inh | NS3 helicase DNA unwinding, Cy5 molecular beacon fluorescence;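 active = inhibition above the mean of all tested compounds plus 3 SD, cutoff set per campaign, cut at about 36% in these data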
DNA FID counter-2 – displaces DNA intercalator in HCV helicase counter-screen; shares compounds with HCV NS3 hel inh; DNA fluorescent intercalator displacement, fluorescence; inhibition, % at 7.9 µM; actives 4% (n = 1,600); AID 1945;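 note: 0% = vehicle and 100% = reference compound; higher means more displacement of ethidium bromide from the DNA hairpin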
* hit, by the source's call; / = not tested or not shown. This is a sample that favours compounds with a hit; in the whole collection about 1.9% have one here. Cut-off read from the data, not from the text of the source, unless noted: active = inhibition above about 37%; inactive = the rest.

SMILES	HIF act	PP5 inh	DNA FID counter-1	PP1 counter	HCV NS3 hel inh	NS3 helicase cf	DNA FID counter-2
N#CNC(=Nc1ccc(Cl)cc1)Oc1ccccc1	2	1	4	2	-4	/	/
C#CCOCCOCCOCCNc1nc(N2CCN(C(=O)CCCCCCCCCCNC(=O)[C@H]([C@@H](C)CC)n3cc(CCCCCN)nn3)CC2)nc(N2CCN(C(=O)CCCCCCCCCCNC(=O)[C@H](CCCCN)n3cc(CCCC(=O)O)nn3)CC2)n1	/	3	/	15	/	/	/
CC(=O)c1sc(NC(=O)c2ccc(COc3ccccc3Cl)o2)nc1C	-2	1	-3	-1	42*	21	15
COc1cc2nc(SCc3ccc(Cl)cc3Cl)n(Cc3cccs3)c(=N)c2cc1OC	0	-2	3	-4	-23	/	/
O=C(/C(=N/N=C/c1ccc(O)c(O)c1O)c1ccccc1)c1ccccc1	0	4	-16	14	49*	1	27
NS(=O)(=O)c1ccc(N2C(=O)C(=O)/C(=C(/O)c3ccccc3)C2c2ccc(Cl)cc2)cc1 (stereo not given)	0	-1	-39	10	41*	11	-11
CCOc1cccc(CN2CCCC(C(=O)Nc3cccc(-n4cccn4)c3)C2)c1 (stereo not given)	2	1	15	1	-26	/	/
C#CCOCCOCCOCCNc1nc(N2CCN(C(=O)[C@H]([C@@H](C)CC)n3cc(CCCN=C(N)N)nn3)CC2)nc(N2CCN(C(=O)[C@H](C)n3cc(CCCN=C(N)N)nn3)CC2)n1	-4	3	33	8	-83	/	/
Cc1ccc(Oc2ccc(OCC(=O)NC(CC(C)C)C(=O)O)cc2)cc1 (stereo not given)	-1	-1	-24	-6	45*	39*	-25
O=C(N/N=C(\Cc1ncc[nH]1)c1ccccc1)c1ccncc1	-1	2	-1	-4	-7	/	/
O=C(c1cccc(S(=O)(=O)NCc2ccccc2)c1)N1CCCC(C(F)(F)F)C1 (stereo not given)	0	5	/	-2	/	/	/
O=C(O)c1cc(/C=C/C(=O)c2cc(F)ccc2O)c2c(c1)COCO2	/	2	-14	-5	49*	52*	-16
CC1=NN(c2ccc(C)c(C)c2)C(=O)/C1=C\C=C\c1ccc([N+](=O)[O-])o1	-7	1	-6	3	40*	15	33
COc1ccc(CN2c3cc(S(=O)(=O)N4CCOCC4)ccc3N3CCCC32)cc1 (stereo not given)	0	3	6	-4	-11	/	/
O=C(N/N=C/c1cc([N+](=O)[O-])ccc1O)c1cccc2ccccc12	11*	2	4	6	40*	-25	3
O=C(c1cccc(S(=O)(=O)Nc2ccccc2Cl)c1)N1CCC1	-2	-2	/	0	/	/	/
Cc1cccc(N=C2NC(=O)c3cc([N+](=O)[O-])ccc32)c1	0	5	-4	-4	-3	/	/
N#Cc1ccc(C(=O)Nc2nnc(-c3ccccn3)o2)cc1	0	2	-1	0	2	/	/
O=C(CSc1nnc(-c2ccco2)n1Cc1ccccc1)c1ccc(F)cc1	1	4	-35	1	39*	74*	-2
Cc1cccc2cc(-c3nc4c(C)cccn4c3NCc3ccco3)c(=O)[nH]c12	0	1	-14	-1	-4	/	/
CC(C)Cn1c(/C=C/c2ccco2)nc2ccccc21	1	0	-31	3	55*	-14	-1
CCN(CC)CCN1C(=O)C(=O)/C(=C(/O)c2ccc(S(=O)(=O)N3CCOCC3)cc2)C1c1ccccc1 (stereo not given)	0	2	0	-3	5	/	/
O=C(CCC1CCN(Cc2ccc(Cl)cc2)CC1)NC1CC1	2	2	-2	1	36*	-15	1
O=C(CCN1C(=O)/C(=C/c2ccco2)SC1=S)Nc1ccc(O)cc1C(=O)O	0	/	10	/	42*	66*	13
O=C(O)CCc1ccc(-c2cccs2)n1Cc1ccco1	0	0	-28	2	41*	-11	-7
COc1ccc(Cl)cc1NC(=O)CN(C)C(=O)Cn1cnc2c1c(=O)n(C)c(=O)n2C	0	-1	/	-6	/	/	/
Cc1nn(-c2ccccc2)c2c1C1(C(=O)N(C)c3ccccc31)C(C#N)=C(N)O2 (stereo not given)	-1	1	-22	2	42*	-21	-27
Cn1cccc1CC(=O)NNC(=S)Nc1ccc(F)cc1	0	-5	-17	-1	36*	-17	1
COc1ccc(/C=C2\N=C(C)OC2=O)cc1OC(C)=O	1	/	-5	/	17	/	/
